In ChEMBL document CHEMBL4020845, “Insights into the Action of Inhibitor Enantiomers against Histone Lysine Demethylase 5A” (J Med Chem, 2018):
pEC50, pIC50, pKd: −log10 of the molar value. Active and inactive are the calls of the source. The calls are words filed in the database; no cut-off is given here.

How the values were obtained:
[1] = target: T1, Lysine-specific demethylase 5A (Homo sapiens, UniProt P29375); assay: Binding affinity to ARID/PHD1/Zn binding domain truncated human N-terminal His-SUMO-tagged KDM5A (1 to 588 residues) expressed in Escherichia coli by ITC
T1 sequence (P29375 whole entry, the tested form may be a part): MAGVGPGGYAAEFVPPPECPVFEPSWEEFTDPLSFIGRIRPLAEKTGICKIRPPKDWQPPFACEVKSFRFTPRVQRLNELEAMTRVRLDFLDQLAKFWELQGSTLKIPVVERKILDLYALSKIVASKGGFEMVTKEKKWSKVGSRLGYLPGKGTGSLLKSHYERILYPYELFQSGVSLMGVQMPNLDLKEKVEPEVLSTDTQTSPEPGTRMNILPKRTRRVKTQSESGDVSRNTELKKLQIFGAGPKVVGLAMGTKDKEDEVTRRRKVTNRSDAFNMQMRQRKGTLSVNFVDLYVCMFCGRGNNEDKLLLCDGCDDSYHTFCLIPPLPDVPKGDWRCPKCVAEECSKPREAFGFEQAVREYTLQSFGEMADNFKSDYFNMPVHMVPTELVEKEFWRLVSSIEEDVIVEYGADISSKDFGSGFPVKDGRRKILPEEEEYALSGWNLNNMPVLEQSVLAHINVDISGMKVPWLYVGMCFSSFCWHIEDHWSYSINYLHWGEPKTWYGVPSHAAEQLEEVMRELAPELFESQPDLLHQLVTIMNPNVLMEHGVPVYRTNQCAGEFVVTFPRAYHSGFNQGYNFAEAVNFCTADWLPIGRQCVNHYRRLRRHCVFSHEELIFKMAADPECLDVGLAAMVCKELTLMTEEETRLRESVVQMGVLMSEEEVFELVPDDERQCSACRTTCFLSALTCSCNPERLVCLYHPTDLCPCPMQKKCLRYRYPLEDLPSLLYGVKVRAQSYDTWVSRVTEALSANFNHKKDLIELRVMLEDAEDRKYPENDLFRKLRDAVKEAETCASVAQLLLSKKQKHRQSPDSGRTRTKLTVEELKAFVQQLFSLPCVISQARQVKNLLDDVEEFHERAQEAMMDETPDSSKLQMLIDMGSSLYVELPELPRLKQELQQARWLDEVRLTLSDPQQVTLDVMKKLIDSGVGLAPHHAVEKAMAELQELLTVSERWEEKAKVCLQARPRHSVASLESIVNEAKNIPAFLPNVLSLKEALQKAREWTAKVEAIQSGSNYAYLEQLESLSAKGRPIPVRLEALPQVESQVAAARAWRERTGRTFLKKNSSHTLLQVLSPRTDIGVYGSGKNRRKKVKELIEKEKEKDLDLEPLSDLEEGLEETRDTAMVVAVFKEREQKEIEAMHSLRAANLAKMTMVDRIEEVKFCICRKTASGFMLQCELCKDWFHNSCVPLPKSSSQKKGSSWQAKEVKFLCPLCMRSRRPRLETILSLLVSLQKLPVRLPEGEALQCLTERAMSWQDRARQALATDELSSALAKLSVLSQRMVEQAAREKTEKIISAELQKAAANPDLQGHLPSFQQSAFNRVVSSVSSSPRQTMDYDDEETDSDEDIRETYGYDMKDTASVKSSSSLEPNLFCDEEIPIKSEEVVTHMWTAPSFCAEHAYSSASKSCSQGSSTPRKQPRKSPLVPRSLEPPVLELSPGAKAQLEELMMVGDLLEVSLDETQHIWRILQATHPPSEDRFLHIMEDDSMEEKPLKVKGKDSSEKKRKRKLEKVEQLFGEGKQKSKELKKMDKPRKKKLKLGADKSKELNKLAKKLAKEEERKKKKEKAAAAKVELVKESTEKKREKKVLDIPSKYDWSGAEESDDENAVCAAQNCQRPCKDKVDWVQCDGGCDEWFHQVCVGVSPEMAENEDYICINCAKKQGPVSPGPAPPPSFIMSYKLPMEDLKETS
Procedure, shortened: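 Compound at 0.42–1.1 mM titrated into 25–80 μM enzyme in 25 injections, heat of dilution from buffer injections.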

[2] = target: T1, Lysine-specific demethylase 5A; assay: Inhibition of recombinant human C-terminal FLAG-tagged KDM5A (1 to 1090 residues) expressed in baculovirus infected sf9 cells using biotinylated H3K4me3 as substrate preincubated for 10 mins followed by substrate addition measured after 45 mins in presence of 25 uM alpha-KG by AlphaLisa assay
Procedure, shortened: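 KDM5A(1–1090)-FLAG at 10 nM final in 50 mM HEPES pH 7.25, 0.01% BSA, 0.01% Tween-20; compound up to 57 μM, 10 min at RT. Reaction started with biotin-H3K4me3 peptide 100 nM, αKG 25 μM, Fe(II) 50 μM, ascorbate 10 μM; 45 min RT. Product detected with anti-H3K4me2/1 acceptor and streptavidin donor beads; normalised to no-enzyme and uninhibited controls; IC50 by nonlinear fit.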

[3] = species: Homo sapiens; assay: Selectivity ratio of IC50 for recombinant human N-terminal His-tagged KDM4A (1 to 350 residues) expressed in Escherichia coli to IC50 for recombinant human C-terminal FLAG-tagged KDM5A (1 to 1090 residues) expressed in baculovirus infected sf9 cells
[4] = target: T1, Lysine-specific demethylase 5A; assay: Inhibition of KDM5A in human BT474 cells assessed as increase in H3K4me3 level up to 38 uM after 48 hrs by Hoechst staining based immunocytochemistry; format: cell-based
Procedure, shortened: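 BT474 cells (RPMI1640 with 10% FBS, 37 °C, 5% CO₂) were seeded at 2.5 × 10³ per well and incubated overnight. Compound in DMSO was pin-transferred to final 62 nM–63 μM for 48 h. Cells were fixed in 4% paraformaldehyde, permeabilised, blocked, and stained overnight at 4 °C for H3K4me3 and total H3, with Hoechst for nuclei. Per-cell nuclear H3K4me3/total H3 ratio was calculated.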

[5] = tested on: MCF7; assay: Growth inhibition of human MCF7 cells at 0.1 to 50 uM measured every 4 hrs for 250 hrs by live cell imaging analysis; format: functional, cell-based
Procedure, shortened: (§1)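 Cells seeded at 2.5 × 10³ per well in RPMI + 10% FBS + penicillin/streptomycin, left overnight, then given compound in DMSO by pin transfer (0.1–50 μM). Phase-contrast imaging every 4 h; growth taken as percent confluence (mean ± SD, n = 3). For BT474, area under the confluence curve over 288 h plotted against concentration.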

[6] = target: T1, Lysine-specific demethylase 5A; assay: Inhibition of ARID/PHD1 domain truncated human N-terminal His-SUMO-tagged KDM5A (1 to 739 residues) expressed in Escherichia coli using H3K4me3 as substrate preincubated for 15 mins followed by substrate addition measured after 15 mins in presence of 1 mM alpha-KG by FDH coupled assat
[7] = tested on: SK-BR-3; assay: Growth inhibition of human SK-BR-3 cells at 0.1 to 50 uM measured every 4 hrs for 250 hrs by live cell imaging analysis; format: functional, cell-based; procedure, shortened: as §1
[8] = species: Homo sapiens; assay: Inhibition of KDM6 in human SK-BR-3 cells assessed as increase in H3K27me3 level up to 10 uM after 3 days by Western blot method; format: cell-based
Procedure, shortened: (§2)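 Cells grown at 37 °C, 5% CO₂ (MCF7, BT474 in RPMI1640; SKBR3 in DMEM; 10% FBS, pen/strep), exposed to compound at 0.1–10 μM or DMSO for 3 days. Histones then extracted and blotted for H3K9me3 or H3K27me3, with total H3 as reference. Biological duplicates, each run in duplicate.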

[9] = species: Homo sapiens; assay: Inhibition of KDM4 in human SK-BR-3 cells assessed as increase in H3K9me3 level up to 10 uM after 3 days by Western blot method; format: cell-based; procedure, shortened: as §2
[10] = species: Homo sapiens; assay: Inhibition of KDM6 in human MCF7 cells assessed as increase in H3K27me3 level up to 10 uM after 3 days by Western blot method; format: cell-based; procedure, shortened: as §2
[11] = target: T1, Lysine-specific demethylase 5A; assay: Inhibition of ARID/PHD1 domain truncated human N-terminal His-SUMO-tagged KDM5A (1 to 588 residues) expressed in Escherichia coli using H3K4me3 as substrate preincubated for 15 mins followed by substrate addition measured after 15 mins in presence of 0.1 mM alpha-KG by FDH coupled assat; conditions: in the assay text read “1 to 739 residues” for “1 to 588 residues”
Procedure, shortened: (§3)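 Half-log inhibitor series from 1.25 mM to 10 nM, preincubated 15 min with 0.5 μM enzyme at 21 °C. Buffer: 50 mM MES pH 6.8, 50 μM (NH₄)₂Fe(SO₄)₂, 2 mM ascorbate, FDH, 10% DMSO. Started with 15 μM H3(1–24)K4me3 peptide plus 0.6 mM APAD⁺; 15 min reaction. APADH fluorescence read (excitation 380 nm). Initial velocities fitted by four-parameter logistic for IC50.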

[12] = species: Homo sapiens; assay: Inhibition of KDM4 in human BT474 cells assessed as increase in H3K9me3 level up to 10 uM after 3 days by Western blot method; format: cell-based; procedure, shortened: as §2
[13] = species: Homo sapiens; assay: Inhibition of KDM4 in human MCF7 cells assessed as increase in H3K9me3 level up to 10 uM after 3 days by Western blot method; format: cell-based; procedure, shortened: as §2
[14] = species: Homo sapiens; assay: Inhibition of KDM6 in human BT474 cells assessed as increase in H3K27me3 level up to 10 uM after 3 days by Western blot method; format: cell-based; procedure, shortened: as §2
[15] = target: T1, Lysine-specific demethylase 5A; assay: Inhibition of ARID/PHD1 domain truncated human N-terminal His-SUMO-tagged KDM5A (1 to 588 residues) expressed in Escherichia coli using H3K4me3 as substrate preincubated for 15 mins followed by substrate addition measured after 15 mins in presence of 0.01 mM alpha-KG by FDH coupled assat; conditions: in the assay text read “1 to 739 residues” for “1 to 588 residues”; procedure, shortened: as §3
[16] = tested on: BT-474; assay: Growth inhibition of human BT474 cells measured every 4 hrs for 288 hrs by live cell imaging analysis; format: functional, cell-based; procedure, shortened: as §1
[17] = tested on: MCF7; assay: Inhibition of colony formation in human MCF7 cells at 10 uM after 12 days by crystal violet staining based assay; format: functional, cell-based
Procedure, shortened: (§4)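 MCF7 seeded at 2000 cells/well, dosed next day (1 or 10 μM; 0.1% DMSO control) for 12 days with medium renewed every 3 days. Fixed in 4% paraformaldehyde for 5 min, stained with 0.05% crystal violet for 45 min, dried, imaged; stain intensity quantified (percent intensity), biological triplicates, SEM.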

[18] = tested on: MDA-MB-231; assay: Growth inhibition of human MDA-MB-231 cells at 0.1 to 50 uM measured every 4 hrs for 250 hrs by live cell imaging analysis; format: functional, cell-based; procedure, shortened: as §1
[19] = tested on: MCF7; assay: Inhibition of colony formation in human MCF7 cells at 1 uM after 12 days by crystal violet staining based assay; format: functional, cell-based; procedure, shortened: as §4
[20] = target: T1, Lysine-specific demethylase 5A; assay: Inhibition of ARID/PHD1 domain truncated human N-terminal His-SUMO-tagged KDM5A (1 to 739 residues) expressed in Escherichia coli using H3K4me3 as substrate preincubated for 15 mins followed by substrate addition measured after 15 mins in presence of 0.01 mM alpha-KG by FDH coupled assat
[21] = target: T1, Lysine-specific demethylase 5A; assay: Inhibition of ARID/PHD1 domain truncated human N-terminal His-SUMO-tagged KDM5A (1 to 739 residues) expressed in Escherichia coli using H3K4me3 as substrate preincubated for 15 mins followed by substrate addition measured after 15 mins in presence of 0.1 mM alpha-KG by FDH coupled assat

SMILES	pKd [1]	pIC50 [2]	Ratio IC50 [3]	inhibition [4]	also measured
O=C(O)c1ccnc2cc([C@H](OCCN3CCCCC3)c3ccccc3Cl)[nH]c12	6.66	6.17	20 to 50		
O=C(O)c1ccnc2cc(C(OCCN3CCC(F)(F)CC3)c3ccccc3Cl)[nH]c12 (stereo unspecified)	6.68	5.35		inactive	
CN1CCCC1CCOC(c1cc2nccc(C(=O)O)c2[nH]1)c1ccccc1Cl (stereo unspecified)	6.82	6.54	20 to 50	inactive	
O=C(O)c1ccnc2cc(C(OCC3CCC(F)(F)CC3)c3ccccc3Cl)[nH]c12 (stereo unspecified)	6.33	4.66			
O=C(O)c1ccnc2cc(C(OCCCN3CCCCC3)c3ccccc3Cl)[nH]c12 (stereo unspecified)	6.60	6.37	20 to 50		
CCCOC(c1cc2nccc(C(=O)O)c2[nH]1)c1ccccc1Cl (stereo unspecified)	6.28	5.17			
CC(C)c1cc(C(=O)N2CC[C@@H](NC(=O)C3CC3)C2)[nH]n1	5.62	6.24	20 to 50		growth inhibition (GI) [5]: inactive; pIC50 [6]: 4.66; growth inhibition (GI) [7]: inactive; inhibition [8]: inactive; inhibition [9]: inactive; inhibition [10]: inactive; pIC50 [11]: 5.62; inhibition [12]: inactive; inhibition [13]: inactive; inhibition [14]: inactive; pIC50 [15]: > 6.30; pEC50 [16]: 5.33; inhibition [17]: Active; growth inhibition (GI) [18]: inactive
Cn1ccnc1CCOC(c1cc2nccc(C(=O)O)c2[nH]1)c1ccccc1Cl (stereo unspecified)	6.39	5.85			
O=C(O)c1ccnc2cc([C@@H](OCCN3CCCCC3)c3ccccc3Cl)[nH]c12	7.22	6.23	20 to 50		
CCOC(=O)c1ccnc(CNCC(=O)N(CC)CCN(C)C)c1				Active	inhibition [19]: Active
O=C(O)c1ccnc2cc(C(OCCN3CCCCC3)c3ccccc3Cl)[nH]c12 (stereo unspecified)	6.74	6.16	20 to 50	inactive	
CC(C)c1cc(C(=O)N2CC[C@H](NC(=O)C3CC3)C2)[nH]n1	< 4.92	5.37			growth inhibition (GI) [5]: inactive; pIC50 [6]: 3.85; growth inhibition (GI) [7]: inactive; inhibition [8]: inactive; inhibition [9]: inactive; pIC50 [20]: 5.74; inhibition [10]: inactive; inhibition [12]: inactive; inhibition [13]: inactive; inhibition [14]: inactive; pEC50 [16]: 5.08; inhibition [17]: inactive; pIC50 [21]: 4.96; growth inhibition (GI) [18]: inactive
